Experiment [1] addresses Sarcoplasmic/endoplasmic reticulum calcium ATPase 1 (Rattus norvegicus) (UniProt Q64578). The experiment is described as follows: Inhibition of SERCA1 in rat INS-1E cells assessed as insulin release preincubated for 24 hrs followed by incubation in glucose-free buffer and measured after 30 mins by RIA. It is filed as cell-based. An outline of the steps: (§1)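 INS-1E cells preincubated 24 h with compound, then washed and incubated 30 min at 37 °C in glucose-free KRBH. A further 30 min at 37 °C followed in KRBH containing 16.7 mM glucose. Insulin in collected supernatants determined by RIA with rat insulin standard.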

For experiment [2] the target is unchanged. In words: Inhibition of SERCA1 in rat INS-1E cells assessed as induction of apoptosis by measuring increase in late apoptotic cells at IC50 for cell viability incubated for 24 hrs by Annexin V-FITC/propidium iodide staining based flow cytometry. The method, boiled down: (§2)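 INS-1E cells incubated 24 h with compound, then stained with Annexin V-FITC/propidium iodide. Living, early apoptotic and late apoptotic fractions scored by flow cytometry and compared with untreated cells.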
Background: Flow cytometry measures light scatter and fluorescence of single cells or particles in a stream.

The target of experiment [3] is Sarcoplasmic/endoplasmic reticulum calcium ATPase 1 (Oryctolagus cuniculus) (UniProt P04191). In words: Binding affinity to transmembrane region of SERCA1A ATP binding site in NewZealand rabbit SR vesicles assessed as conformational changes by measuring intrinsic Trp fluorescence at IC50 incubated for 30 mins by spectrofluorometric analysis. The method, boiled down: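 SR vesicles (1 mg protein/mL) incubated 30 min with compound, at 37 °C per methods or room temperature per legend. Trp fluorescence excited at 295 nm, with emission maxima at 336 and 358 nm. Conformational change expressed as the I358/I336 ratio versus untreated control.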
Sarcoplasmic/endoplasmic reticulum calcium ATPase 1 (Oryctolagus cuniculus), sequence (P04191 whole entry): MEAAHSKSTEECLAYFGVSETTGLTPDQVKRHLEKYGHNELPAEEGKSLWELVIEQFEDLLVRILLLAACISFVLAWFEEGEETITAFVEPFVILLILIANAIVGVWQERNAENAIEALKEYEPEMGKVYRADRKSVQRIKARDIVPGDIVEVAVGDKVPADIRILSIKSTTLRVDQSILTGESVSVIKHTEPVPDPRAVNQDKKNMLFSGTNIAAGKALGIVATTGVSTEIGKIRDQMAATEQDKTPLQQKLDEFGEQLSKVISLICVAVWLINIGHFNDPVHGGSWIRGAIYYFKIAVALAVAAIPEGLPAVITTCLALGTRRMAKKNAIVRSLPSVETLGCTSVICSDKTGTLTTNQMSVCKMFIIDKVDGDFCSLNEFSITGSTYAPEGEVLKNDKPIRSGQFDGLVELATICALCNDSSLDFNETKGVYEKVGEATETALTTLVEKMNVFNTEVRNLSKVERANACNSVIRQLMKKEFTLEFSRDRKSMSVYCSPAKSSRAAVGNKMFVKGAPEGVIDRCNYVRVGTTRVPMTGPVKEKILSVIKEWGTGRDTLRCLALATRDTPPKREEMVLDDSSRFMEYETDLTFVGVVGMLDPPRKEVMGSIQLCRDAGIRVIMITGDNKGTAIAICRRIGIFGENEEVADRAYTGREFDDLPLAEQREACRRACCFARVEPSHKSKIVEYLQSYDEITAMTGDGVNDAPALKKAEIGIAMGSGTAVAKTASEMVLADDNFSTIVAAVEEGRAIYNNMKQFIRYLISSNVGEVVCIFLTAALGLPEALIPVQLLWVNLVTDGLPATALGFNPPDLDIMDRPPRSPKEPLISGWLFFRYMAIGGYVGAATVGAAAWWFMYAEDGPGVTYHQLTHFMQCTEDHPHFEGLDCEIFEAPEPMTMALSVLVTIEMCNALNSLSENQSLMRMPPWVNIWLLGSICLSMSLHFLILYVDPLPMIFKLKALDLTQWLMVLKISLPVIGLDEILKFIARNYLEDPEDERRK

Experiment [4] has as its target Sarcoplasmic/endoplasmic reticulum calcium ATPase 1 (Oryctolagus cuniculus, UniProt P04191). The experiment is described as follows: Inhibition of SERCA1 in NewZealand rabbit skeletal muscle SR vesicles using ATP as substrate incubated for 2 mins followed by Ca2+ addition by NADH coupled enzyme assay. An outline of the steps:
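SR vesicles (1 mg prot./ml) incubated with compound (10–70 μM) for 2 min at 37 °C, pH 7.2. Ca2+-ATPase rate measured by NADH-coupled enzyme assay as absorbance at 340 nm, 37 °C. Compared with untreated control; mean ± SD from at least three independent experiments.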

Experiment [5] concerns the target Sarcoplasmic/endoplasmic reticulum calcium ATPase 1 (Rattus norvegicus) (UniProt Q64578). In words: Inhibition of SERCA1 in rat INS-1E cells assessed as induction of apoptosis by measuring decrease in living cells at IC50 for cell viability incubated for 24 hrs by Annexin V-FITC/propidium iodide staining based flow cytometry. An outline of the steps: as §2
The target is the same in experiment [6]. In words: Inhibition of SERCA1 in rat INS-1E cells assessed as induction of apoptosis by measuring increase in early apoptotic cells at IC50 for cell viability incubated for 24 hrs by Annexin V-FITC/propidium iodide staining based flow cytometry. The method, boiled down: as §2
Experiment [7] concerns the target Sarcoplasmic/endoplasmic reticulum calcium ATPase 1 (Oryctolagus cuniculus) (UniProt P04191). In words: Binding affinity to cytosolic region of SERCA1 ATP binding site in NewZealand rabbit SR vesicles assessed as conformational changes by measuring decrease in fluorescence intensity at IC50 incubated for 1 hr by FITC probe labeling based analysis. The method, boiled down:
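FITC labelling of SR vesicles (protein 12.5 mg/mL) after 1 h preincubation with compound, used as a probe of the cytosolic region of SERCA1. Figure legend states 30 min incubation at 20 mg/mL SR protein. Read-out is the decrease in FITC fluorescence versus untreated control. Mean ± SD from at least three independent experiments, each sample measured 2–3 times.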

The target in experiment [8] is Sarcoplasmic/endoplasmic reticulum calcium ATPase 1 (Rattus norvegicus) (UniProt Q64578). In words: Inhibition of SERCA1 in glucose-stimulated rat INS-1E cells assessed as decline in insulin release preincubated for 24 hrs followed by glucose addition and measured after 30 mins by RIA. An outline of the steps:
as §1

For a further experiment, the system named is INS-1E. The experiment is described as follows: Induction of SERCA2b expression in rat INS-1E cells at IC50 for cell viability incubated for 24 hrs by Western blot analysis. It is filed as functional, cell-based. An outline of the steps: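 INS-1E cells grown in RPMI 1640 (11 mM glucose) were exposed to compound for 24 h, then lysed in ice-cold lysis buffer, homogenized through a needle and centrifuged. Lysates (15 μg/lane) separated by SDS-PAGE and immunoblotted for SERCA2. Signal normalized to β-actin and given as %, average of 3–6 experiments.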

The source made the active and inactive calls. The calls are words filed in the database; no cut-off is given here.

What is called IC50 is the concentration that inhibits the measured activity by half.

Sarcoplasmic/endoplasmic reticulum calcium ATPase 1 (Rattus norvegicus), sequence (Q64578 whole entry): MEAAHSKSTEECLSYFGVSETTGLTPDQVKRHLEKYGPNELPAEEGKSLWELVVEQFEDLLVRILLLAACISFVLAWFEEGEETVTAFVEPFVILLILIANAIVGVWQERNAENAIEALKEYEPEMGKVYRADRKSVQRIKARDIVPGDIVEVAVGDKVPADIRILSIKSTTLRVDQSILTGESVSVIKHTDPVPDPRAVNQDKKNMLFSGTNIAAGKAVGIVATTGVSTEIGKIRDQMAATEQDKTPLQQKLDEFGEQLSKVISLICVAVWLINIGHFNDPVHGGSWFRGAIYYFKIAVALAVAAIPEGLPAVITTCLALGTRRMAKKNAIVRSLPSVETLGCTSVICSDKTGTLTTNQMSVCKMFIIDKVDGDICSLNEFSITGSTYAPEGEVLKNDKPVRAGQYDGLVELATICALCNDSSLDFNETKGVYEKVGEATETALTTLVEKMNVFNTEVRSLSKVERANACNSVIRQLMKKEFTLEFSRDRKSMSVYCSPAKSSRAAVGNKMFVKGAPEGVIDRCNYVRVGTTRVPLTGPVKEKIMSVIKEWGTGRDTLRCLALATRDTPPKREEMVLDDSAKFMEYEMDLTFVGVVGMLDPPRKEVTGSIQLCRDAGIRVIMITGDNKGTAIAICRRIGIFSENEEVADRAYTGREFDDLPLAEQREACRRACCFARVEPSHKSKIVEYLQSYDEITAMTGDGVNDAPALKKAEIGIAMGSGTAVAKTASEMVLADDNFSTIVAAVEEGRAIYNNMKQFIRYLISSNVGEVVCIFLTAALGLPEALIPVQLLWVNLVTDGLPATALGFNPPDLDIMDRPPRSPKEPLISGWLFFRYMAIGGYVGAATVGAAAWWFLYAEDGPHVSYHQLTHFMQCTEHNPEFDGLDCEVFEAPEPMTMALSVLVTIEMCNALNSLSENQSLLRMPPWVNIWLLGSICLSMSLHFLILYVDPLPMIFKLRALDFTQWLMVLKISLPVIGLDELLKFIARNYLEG
Sarcoplasmic/endoplasmic reticulum calcium ATPase 1, sequence (P04191 whole entry): as the sequence (P04191 whole entry) above

Take `CC(C)(O)C1Cc2cc3cc(-c4cc(O)cc(O)c4)oc3cc2O1` (stereo not drawn) [MORACIN O]: the inhibition result in experiment [1] and in experiment [2] was “inactive” each time. Moreover, the result in [3] and in experiment [7] was Active. In [4] (sr), the IC50 entry is on record as “Not Active”. For the same compound, the inhibition entry in [5], in [6] and in experiment [8] was “Active” throughout.

Regarding `CC(C)=CCc1c(-c2ccc(O)cc2O)oc2c3c(cc(O)c2c1=O)OC(C)(C)C=C3` [MORUSIN], the inhibition result in [1] and in experiment [6] was “inactive” throughout. Moreover, the inhibition entry in experiment [2], in experiment [5] and in [8] was “Active” throughout. For the same compound, the result in experiment [3] and in experiment [7] was Active. Further, the IC50 in [4] (read-out: IC50) came out at 43.6 µM.

With `COc1cc(O)c([C@@H]2CC(=O)c3c(O)cc(O)cc3O2)cc1C/C=C(\C)CCC=C(C)C`, in experiment [1], the inhibition result was “inactive”. Further, the inhibition entry in experiment [2], in [5], in [6] and in experiment [8] was “Active” each time. Besides, the outcome in experiment [3] and in experiment [7] was Active. In addition, the IC50 in experiment [4] (read-out: IC50) came to 35.6 µM.

`CC1=C[C@@H]2c3c(O)cc(-c4cc5ccc(O)cc5o4)cc3O[C@@]3(c4ccc(O)cc4O)Oc4cc(O)ccc4[C@@H](C1)[C@H]23`: in the experiment with INS-1E, the result was Active. Moreover, the inhibition entry in [1] and in experiment [2] was “inactive” each time. The outcome in experiment [3] and in experiment [7] was inactive. Moreover, the IC50 in experiment [4] (read-out: IC50) was 18.9 µM. Also, the inhibition entry in experiment [5], in experiment [6] and in experiment [8] was “Active” each time.

With `Cc1cc2c3c(c1)-c1c(O)cc(-c4cc5ccc(O)cc5o4)cc1O[C@@]3(c1ccc(O)cc1O)Oc1cc(O)ccc1-2`, the result in the experiment with INS-1E was Active. Further, the inhibition result in experiment [1] and in [2] was “inactive” each time. For the same compound, the outcome in experiment [3] and in experiment [7] was inactive. Also, in experiment [4] (read-out: IC50), the IC50 stood at 24.6 µM. For the same compound, the inhibition entry in [5], in experiment [6] and in experiment [8] was “Active” in each case.

On to `CC1(C)Oc2cc3oc(-c4cc(O)cc(O)c4)cc3cc2CC1O` (stereo not drawn) [(+/-)-MORACIN P], for which the inhibition entry in [1] and in experiment [2] was “inactive” in each case. The result in [3] and in experiment [7] was Active. Moreover, the IC50 result in experiment [4] (sr) is “Not Active”. For the same compound, the inhibition result in experiment [5], in experiment [6] and in experiment [8] was “Active” throughout.

Turning to `CC(C)=CCC/C(C)=C/Cc1cc([C@@H]2CC(=O)c3c(O)cc(O)cc3O2)c(O)cc1O`, the inhibition entry in experiment [1] is “inactive”. For the same compound, the inhibition result in experiment [2], in experiment [5], in [6] and in experiment [8] was “Active” throughout. In addition, the outcome in [3] and in [7] was Active. The IC50 in [4] (read-out: IC50) came to 29.4 µM.

Source of the values: ChEMBL document CHEMBL4610111, “Phenolic Compounds from Morus nigra Regulate Viability and Apoptosis of Pancreatic β-Cells Possibly via SERCA Activity” (ACS Med Chem Lett, 2020).
